For assay [1], the system named is Staphylococcus aureus. Put plainly: Antibacterial activity against Staphylococcus aureus Smith infected in ICR mouse assessed as survival rate at 100 ug, ip pretreated for 7 hrs before infection using 3 X 10^7 CFU inoculum measured on day 5. The format is functional.
Assay [2] deals with Staphylococcus aureus. Put plainly: Antibacterial activity against Staphylococcus aureus Smith infected in ICR mouse assessed as survival rate at 100 ug, ip pretreated for 7 hrs before infection using 3 X 10^6 CFU inoculum measured on day 5. Type of assay: functional.
For assay [3], the system named is Escherichia coli. Put plainly: Antibacterial activity against Escherichia coli EC14 infected in ICR mouse assessed as survival rate at 100 ug, ip pretreated for 7 hrs before infection using 2.5 X 10^4 CFU inoculum measured on day 5. Type of assay: functional.
Assay [4] has as its system Escherichia coli. Put plainly: Antibacterial activity against Escherichia coli EC14 infected in ICR mouse assessed as survival rate at 100 ug, ip pretreated for 7 hrs before infection using 2.5 X 10^3 CFU inoculum measured on day 5. Type of assay: functional.
Assay [5] has as its system Staphylococcus aureus. Put plainly: Antibacterial activity against Staphylococcus aureus Smith infected in ICR mouse assessed as survival rate at 100 ug, ip pretreated for 7 hrs before infection using 2 X 10^6 CFU inoculum measured on day 5 after bacterial infection. Type of assay: functional. The method in brief: (§1)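 Five-week-old female ICR mice got peptide intraperitoneally in 500 μl Dulbecco's PBS with 2% DMSO; vehicle controls got PBS/2% DMSO. The minimum lethal bacterial dose was given intraperitoneally at set intervals: S. aureus Smith 2 × 10⁶, E. faecalis SR1004 1.7 × 10⁸, E. coli EC14 2.3 × 10⁴ CFU/mouse. Survival was scored on day 5 (4 or 8 mice/group; Fisher's exact test).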

For assay [6], the system named is Enterococcus faecalis. Put plainly: Antibacterial activity against Enterococcus faecalis SR1004 infected in ICR mouse assessed as survival rate at 100 ug, ip pretreated for 7 hrs before infection using 1.7 X 10^8 inoculum measured on day 5 after bacterial infection. The format is functional. The procedure, abridged:
as §1

The test system of assay [7] is Escherichia coli. Put plainly: Antibacterial activity against Escherichia coli EC14 infected in ICR mouse assessed as survival rate at 100 ug, ip pretreated for 7 hrs before infection using 2.3 X 10^4 CFU inoculum measured on day 5 after bacterial infection. The format is functional. The method in brief: as §1
Assay [8] deals with Staphylococcus aureus. Put plainly: Antibacterial activity against Staphylococcus aureus Smith by broth microdilution method. Type of assay: functional. The procedure, abridged: (§2)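 MIC was determined by broth microdilution following NCCLS recommendations.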
Background: Dilution methods test growth across graded concentrations, often in twofold steps.

The subject of assay [9] is Enterococcus faecalis. Put plainly: Antibacterial activity against Enterococcus faecalis SR1004 by broth microdilution method. The format is functional. The method in brief:
as §2

Assay [10] relates to Escherichia coli. Put plainly: Antibacterial activity against Escherichia coli EC14 by broth microdilution method. The format is functional. The procedure, abridged: as §2
The test system of assay [11] is Staphylococcus aureus. Put plainly: Antibacterial activity against Staphylococcus aureus Smith infected in ICR mouse assessed as survival rate at 50 ug, ip treated 0.5 hrs after infection using 2 X 10^6 CFU inoculum measured on day 5 after bacterial infection. The format is functional. The procedure, abridged: as §1
The subject of assay [12] is Staphylococcus aureus. Put plainly: Antibacterial activity against Staphylococcus aureus Smith infected in ICR mouse assessed as survival rate at 50 ug, ip treated at the time of infection using 2 X 10^6 CFU inoculum measured on day 5 after bacterial infection. Type of assay: functional. The procedure, abridged:
as §1

Assay [13] has as its system Staphylococcus aureus. Put plainly: Antibacterial activity against Staphylococcus aureus Smith infected in ICR mouse assessed as survival rate at 50 ug, ip pretreated for 1 hr before infection using 2 X 10^6 CFU inoculum measured on day 5 after bacterial infection. The format is functional. The procedure, abridged: as §1
The test system of assay [14] is Staphylococcus aureus. Put plainly: Antibacterial activity against Staphylococcus aureus Smith infected in ICR mouse assessed as survival rate at 50 ug, ip pretreated for 3 hrs before infection using 2 X 10^6 CFU inoculum measured on day 5 after bacterial infection. The format is functional. The procedure, abridged:
as §1

Assay [15] relates to Staphylococcus aureus. Put plainly: Antibacterial activity against Staphylococcus aureus Smith infected in ICR mouse assessed as survival rate at 50 ug, ip pretreated for 7 hrs before infection using 2 X 10^6 CFU inoculum measured on day 5 after bacterial infection. Type of assay: functional. The procedure, abridged:
as §1

Assay [16] concerns Staphylococcus aureus. Put plainly: Antibacterial activity against Staphylococcus aureus Smith infected in ICR mouse assessed as survival rate at 50 ug, ip pretreated for 24 hrs before infection using 2 X 10^6 CFU inoculum measured on day 5 after bacterial infection. Type of assay: functional. The method in brief:
as §1

For assay [17], the system named is Staphylococcus aureus. Put plainly: Antibacterial activity against Staphylococcus aureus Smith infected in ICR mouse assessed as survival rate at 3.13 ug, ip pretreated for 7 hrs before infection using 2 X 10^6 CFU inoculum measured on day 5 after bacterial infection. The format is functional. The procedure, abridged:
as §1

Assay [18] has as its system Staphylococcus aureus. Put plainly: Antibacterial activity against Staphylococcus aureus Smith infected in ICR mouse assessed as survival rate at 12.5 ug, ip pretreated for 7 hrs before infection using 2 X 10^6 CFU inoculum measured on day 5 after bacterial infection. Type of assay: functional. The procedure, abridged:
as §1

The subject of assay [19] is Staphylococcus aureus. Put plainly: Antibacterial activity against Staphylococcus aureus Smith infected in ICR mouse assessed as survival rate at 25 ug, ip pretreated for 7 hrs before infection using 2 X 10^6 CFU inoculum measured on day 5 after bacterial infection. Type of assay: functional. The method in brief: as §1
The test system of assay [20] is Mus musculus. Put plainly: Induction of ROS generation in intraperitoneally dosed ICR mouse abdominal cavity neutrophils after 7 hrs by lucigenin-dependent chemiluminescence method. Type of assay: functional, organism-based. The method in brief: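 Peptide was injected intraperitoneally. After 7 h, peritoneal cells were collected by lavage with 5 ml cold saline, washed, and suspended at 2 × 10⁵ cells/ml in HEPES-buffered Hank's solution, pH 7.4. After 5 min at 37°C, lucigenin was added to 0.1 mM final. Chemiluminescence was read at 37°C in relative light units. The experiment was repeated and representative data shown.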

Assay [21] has as its system Mus musculus. Put plainly: Induction of neutrophil recruitment in intraperitoneally dosed ICR mouse abdominal cavity assessed as accumulation of neutrophils after 7 hrs using hematoxylin and eosin staining by microscopy. The format is functional, organism-based. The procedure, abridged:
(§3)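 Peptide was injected intraperitoneally. After 7 h, the peritoneal cavity was lavaged with 5 ml cold sterile saline. Cells were washed, resuspended at 1 × 10⁶/ml in heat-inactivated FCS, cytocentrifuged, and stained with Diff-Quick. Total cells and neutrophils were counted by microscopy, and neutrophil percentage was averaged over five fields ± SD. Comparison used an unpaired t test after arcsine transformation.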

For assay [22], the system named is Mus musculus. Put plainly: Induction of neutrophil recruitment in intraperitoneally dosed ICR mouse abdominal cavity assessed as neutrophil level after 7 hrs using hematoxylin and eosin staining by microscopy. Type of assay: functional. The procedure, abridged:
as §3

Assay [23] relates to Staphylococcus aureus. Put plainly: Antibacterial activity against Staphylococcus aureus Cowan I infected in intraperitoneally dosed ICR mouse assessed as bacterial kill in abdomen pretreated for 7 hrs before infection using 4 X 10^5 CFU inoculum. The format is functional. The procedure, abridged:
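Peptide solution (500 μl) was injected ip. After 7 h, S. aureus Cowan I (4 × 10⁵ CFU/mouse) was introduced into the abdominal cavity for 15 min. The peritoneum was lavaged with 5 ml cold sterile saline, serially diluted in PBS and plated on LB agar for 18 h. Colonies were counted against saline-control mice (unpaired Student's t test).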

In assay [24] the test system is Peritoneal macrophage cell. Put plainly: Induction of Mig/CXCL9 mRNA expression in TGC-elicited ICR mouse peritoneal macrophage at 25 ug/ml after 2.5 to 5 hrs by RT-PCR. Type of assay: functional, cell-based. The procedure, abridged: (§4)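 Mouse peritoneal macrophages were elicited with 3 ml of 3% thioglycolate medium given intraperitoneally and collected 4 days later by lavage with cold PBS. Cells were seeded at 1 × 10⁶/ml in RPMI-1640 with 10% heat-inactivated FCS and allowed to adhere for 2 h at 37°C; nonadherent cells were then rinsed off. Cells were exposed to peptide at 25 μg/ml for 2.5, 5 or 7.5 h, with LPS at 100 ng/ml for 24 h as positive control. RT-PCR used 400 ng total RNA and 25–35 cycles, with ethidium bromide agarose gels and G3PDH primers; n = 3.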

Assay [25] relates to Peritoneal macrophage cell. Put plainly: Induction of Mig/CXCL9 mRNA expression in TGC-elicited ICR mouse peritoneal macrophage at 25 ug/ml after 7.5 hrs by RT-PCR. Type of assay: functional, cell-based. The method in brief: as §4
The species named for assay [26] is Mus musculus. Put plainly: Induction of Mig/CXCL9 mRNA expression in TGC-elicited ICR mouse peritoneal macrophage at 25 ug/ml after 5 hrs by RT-PCR. Type of assay: functional. The procedure, abridged:
as §4

The source of these data is ChEMBL document CHEMBL1687732, “Prevention of death in bacterium-infected mice by a synthetic antimicrobial peptide, L5, through activation of host immunity” (2009).

A word on the MIC: it is the lowest concentration that inhibits growth of the organism. A higher MIC goes with a need for much substance.

Calls of active or inactive are those of the source. The rule behind the calls is not given here. Non-standard residues stand in square brackets, D forms with d. Residues, ends and D or L forms follow the SMILES beside them. Bounds are passed on as bounds.

As to `CC(C)C[C@@H](NC(=O)[C@H](N)CCCCN)C(=O)N[C@H](CCCCN)C(=O)N[C@H](CC(C)C)C(=O)N[C@H](CC(C)C)C(=O)N[C@H](CC(C)C)C(=O)N[C@H](CC(C)C)C(=O)N[C@H](CC(C)C)C(=O)N[C@H](CCCCN)C(=O)N[C@H](CC(C)C)C(=O)N[C@H](CCCCN)C(N)=O` (H-[dK][dL][dK][dL][dL][dL][dL][dL][dK][dL][dK]-NH2), the Activity in the assay on Staphylococcus aureus [1] was determined as 25%; in the assay with Staphylococcus aureus [2], 50%; in the assay with Escherichia coli [3], 100%; in the assay with Escherichia coli [4], 100%. Further, the Survival came out at 100% with Staphylococcus aureus [5]; 100% with Enterococcus faecalis [6]; 75% in the assay with Escherichia coli [7]; 0% in the assay with Staphylococcus aureus [11]; 0% with Staphylococcus aureus [12]; 25% with Staphylococcus aureus [13]. The Survival with Staphylococcus aureus [14] is 62.5%; in the assay on Staphylococcus aureus [15], 87.5%; in the assay with Staphylococcus aureus [16], 0%; in the assay with Staphylococcus aureus [17], 0%; with Staphylococcus aureus [18], 0%; in the assay with Staphylococcus aureus [19], 75%. Moreover, the MIC in the assay on Staphylococcus aureus [8], with Enterococcus faecalis [9] and in the assay on Escherichia coli [10] was greater than 625 µg/mL throughout.

Turning to H-KLKLLLKLK-NH2, in the assay on Staphylococcus aureus [5], the Survival was determined as 0%. Moreover, the outcome in the assay with Mus musculus [20] was inactive.

For H-KLKLLLLLKLK-NH2, the Survival in the assay on Staphylococcus aureus [5] was 75%; in the assay on Enterococcus faecalis [6], 75%; in the assay with Escherichia coli [7] it was 25%. Moreover, the MIC with Staphylococcus aureus [8], in the assay on Enterococcus faecalis [9] and in the assay with Escherichia coli [10] was greater than 625 µg/mL throughout. Besides, the result (in the assay on Mus musculus [21]; in assay [24]; in the assay filed under Mus musculus [26]; in the assay on Mus musculus [20]) was Active. The Activity with Mus musculus [22] was 40%; in the assay on Staphylococcus aureus [23], 75%. Moreover, the result in assay [25] was inactive.
